Laboratory results published in ChEMBL document CHEMBL3739299, “8-Hydroxyquinoline-based inhibitors of the Rce1 protease disrupt Ras membrane localization in human cells” (Bioorg Med Chem, 2016).
Activity calls are given as the source filed them. No cut-off for these calls is given here.

What was measured:
[1] = biological target: T1, CAAX prenyl protease 2 (Homo sapiens) (UniProt Q9Y256); assay: Inhibition of human Rce1-mediated CaaX protease activity using […] and […] as substrate assessed as residual activity at 10 uM measured every 30 to 60 seconds for 60 mins
T1 sequence (whole entry): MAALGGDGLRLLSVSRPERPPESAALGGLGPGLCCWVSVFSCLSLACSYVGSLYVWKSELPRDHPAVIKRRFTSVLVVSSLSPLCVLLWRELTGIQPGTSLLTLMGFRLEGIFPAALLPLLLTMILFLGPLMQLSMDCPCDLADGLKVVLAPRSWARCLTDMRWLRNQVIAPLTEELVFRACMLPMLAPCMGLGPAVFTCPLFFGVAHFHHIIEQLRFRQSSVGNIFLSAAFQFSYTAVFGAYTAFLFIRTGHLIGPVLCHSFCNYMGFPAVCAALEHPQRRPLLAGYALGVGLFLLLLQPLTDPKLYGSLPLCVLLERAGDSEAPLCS
Outline: (§1)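 Membranes from yeast SM3614 (ste24 rce1 null) overexpressing human Rce1, 0.25 mg/mL final in 200 mM Tris pH 7.5, 200 mM NaCl, 1 mg/mL BSA. […] Reaction started with 20 μM ABZ-KSKTKC(farnesyl)QLIM. Fluorescence (ex 320/em 420) read every 30–60 s for 60 min at 30 °C. Initial velocities trypsin-normalised; activity given as % of DMSO control.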

[2] = Cytotoxicity against human HCT116 cells assessed as cell death at 25 uM after 20 hrs by celltiter blue assay (reference value: 0.4%); assay type: cell-based; settings: hct-116, 20 h
Outline: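 HCT-116 cells grown in DMEM with 10% FBS and 1% NEAA at 37 °C, 5% CO2, seeded 7 × 10^3 per well, exposed 20 h to 25 μM compound (0.4% DMSO vehicle; untreated control). CellTiter-Blue added for 4 h, fluorescence read at 560/590 nm. Values relative to untreated cells, mean of three independent experiments with SEM.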

[3] = biological target: T2, CAAX prenyl protease 2 (Homo sapiens, UniProt Q9Y256); assay: Inhibition of human Rce1-mediated CaaX protease activity using ABZ-KSKTKC(farnesyl)QIIM and ABZ-KSKTKC(farnesyl)VIQI as substrate assessed as residual activity measured every 30 to 60 seconds for 60 mins; outline: as §1
T2 sequence (Q9Y256 whole entry): T1 sequence (whole entry)

[4] = biological target: T3, CAAX prenyl protease 1 homolog (Homo sapiens) (UniProt O75844); assay: Inhibition of human FACE1-mediated CaaX protease activity at 10 uM measured every 30 to 60 seconds for 60 mins
T3 sequence (whole entry): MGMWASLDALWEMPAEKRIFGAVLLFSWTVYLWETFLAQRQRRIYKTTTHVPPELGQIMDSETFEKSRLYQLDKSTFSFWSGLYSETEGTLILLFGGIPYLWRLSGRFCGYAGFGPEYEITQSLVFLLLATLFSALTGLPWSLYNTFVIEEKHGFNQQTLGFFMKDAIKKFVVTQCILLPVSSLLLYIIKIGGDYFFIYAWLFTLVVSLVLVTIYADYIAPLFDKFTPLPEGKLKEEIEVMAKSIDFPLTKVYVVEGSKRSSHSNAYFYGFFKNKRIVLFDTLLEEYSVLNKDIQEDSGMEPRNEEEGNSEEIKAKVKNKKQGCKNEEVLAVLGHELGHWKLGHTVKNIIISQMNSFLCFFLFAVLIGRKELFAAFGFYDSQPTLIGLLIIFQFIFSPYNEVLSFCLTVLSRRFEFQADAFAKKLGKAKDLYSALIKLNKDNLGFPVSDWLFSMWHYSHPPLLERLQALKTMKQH
Outline: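 Human Ste24 overexpressed in yeast strain SM3614 (ste24 rce1 null); membranes 0.25 mg/mL final in 200 mM Tris pH 7.5, 200 mM NaCl, 1 mg/mL BSA. Pretreated 15 min at 30 °C with 10 μM compound in duplicate, then 20 μM ABZ-KSKTKC(farnesyl)VIQL substrate added. Fluorescence (ex 320/em 420) read every 30–60 s for 60 min at 30 °C. Initial velocities normalised via trypsin-digest maximum fluorescence and expressed as % of DMSO control. SD shown.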

[5] = test system: Protein farnesyltransferase (Rattus norvegicus); assay: Inhibition of protein farnesyltransferase (rat) at 50 uM measured every 40 seconds for 60 mins

| Structure (SMILES) | Activity [1] | IC50 [3] | inhibition [4] | inhibition [5] | Cell death [2] |
| --- | --- | --- | --- | --- | --- |
| O=[N+]([O-])c1ccc(NC(c2ccc(Br)cc2)c2ccc3cccnc3c2O)cc1 (stereo not given) | 64% | – | – | – | < 10% |
| Oc1c(CNc2ccccc2)ccc2cccnc12 | 82% | – | – | – | < 10% |
| CCOC(=O)c1ccc(NC(c2ccccc2)c2ccc3cccnc3c2O)cc1 (stereo not given) | 52% | – | – | – | < 10% |
| O=C(NC(c1ccccc1)c1ccc2cccnc2c1O)c1ccccc1 (stereo not given) | 81% | – | – | – | < 10% |
| CCCCCCCCOc1ccc(C(Nc2ccccc2)c2ccc3cccnc3c2O)cc1 (stereo not given) | 89% | – | – | – | – |
| CCOC(=O)c1ccc(NC(c2ccc(Cl)cc2)c2ccc3cccnc3c2O)cc1 (stereo not given) | 71% | – | – | – | < 10% |
| Oc1c(C(/N=C/c2ccccc2)c2ccccc2)ccc2cccnc12 (stereo not given) | 73% | – | – | – | < 10% |
| Cc1ccc(NC(c2ccccc2)c2ccc3cccnc3c2O)cc1 (stereo not given) | 54% | 8.8 µM | inactive | – | – |
| Oc1c(C(Nc2ccccc2)c2c(F)cc(Br)cc2F)ccc2ccccc12 (stereo not given) | 45% | 9.4 µM | inactive | – | 40% |
| O=C(O)c1ccc(NC(c2ccc3cccnc3c2O)c2c(F)cc(Br)cc2F)cc1 (stereo not given) | 64% | – | – | – | < 10% |
| Oc1c(C(Nc2ccccc2)c2ccccc2)cc(Cl)c2cccnc12 (stereo not given) | 68% | – | – | – | – |
| Oc1c(C(Nc2nc3ccccc3s2)c2ccccc2)ccc2cccnc12 (stereo not given) | 83% | – | – | – | < 10% |
| O=[N+]([O-])c1ccc(C(Nc2ccccc2)c2ccc3cccnc3c2O)cc1 (stereo not given) | 85% | 11 µM | inactive | – | – |
| Oc1c(C(Nc2ccccc2)c2c(F)cc(Br)cc2F)ccc2cccnc12 (stereo not given) | 76% | – | – | – | < 10% |
| O=C(O)c1ccc(NC(c2ccccn2)c2ccc3cccnc3c2O)cc1 (stereo not given) | 90% | 38 µM | inactive | – | – |
| C[C@@H](N[C@H](c1ccccc1)c1c(O)ccc2ccccc12)c1ccccc1 | 63% | – | – | – | – |
| CCOC(=O)c1ccc(NC(c2ccc3cccnc3c2O)C2CCCC2)cc1 (stereo not given) | 82% | – | – | – | < 10% |
| CCOC(=O)c1ccc(NC(c2ccc(C(F)(F)F)cc2)c2ccc3cccnc3c2O)cc1 (stereo not given) | 89% | – | – | – | < 10% |
| O=C(O)c1ccc(NC(c2ccc3ccccc3c2O)c2c(F)cc(Br)cc2F)cc1 (stereo not given) | 21% | 3.8 µM | inactive | – | < 10% |
| Oc1c(C(Nc2ccccc2)C2CCCCC2)ccc2cccnc12 (stereo not given) | 59% | – | – | – | < 10% |
| O=C(O)c1ccc(NC(c2cccnc2)c2ccc3cccnc3c2O)cc1 (stereo not given) | 70% | 14 µM | inactive | – | – |
| Cc1ccc(C(Nc2ccc(C(=O)O)cc2)c2ccc3cccnc3c2O)cc1 (stereo not given) | 32% | 7.1 µM | inactive | – | – |
| O=C(O)c1ccc(NC(c2ccc(F)cc2)c2ccc3cccnc3c2O)cc1 (stereo not given) | 32% | 8.2 µM | inactive | – | < 10% |
| O=C(O)c1ccc(NC(c2ccc3cccnc3c2O)C2CCCCC2)cc1 (stereo not given) | 34% | 9.8 µM | inactive | – | < 10% |
| N#Cc1ccc(C(Nc2ccc(C(=O)O)cc2)c2ccc3cccnc3c2O)cc1 (stereo not given) | 76% | 16 µM | inactive | – | – |
| CCOC(=O)c1ccc(NC(c2ccc(F)cc2)c2ccc3cccnc3c2O)cc1 (stereo not given) | 63% | – | – | – | < 10% |
| N#Cc1ccc(NC(c2ccccc2)c2ccc3cccnc3c2O)cc1 (stereo not given) | 56% | – | – | – | < 10% |

Continued, in another order:

| Activity [1] | IC50 [3] | inhibition [4] | inhibition [5] | Structure (SMILES) | Cell death [2] |
| --- | --- | --- | --- | --- | --- |
| 59% | – | – | – | Oc1ccc2ccccc2c1C(Nc1ccccc1)c1ccccc1 (stereo not given) | < 10% |
| 79% | – | – | – | CCOC(=O)c1ccc(NC(c2ccccc2)c2ccc(Br)cc2)cc1 (stereo not given) | – |
| 90% | – | – | – | O=C(O)c1ccc(NC(c2ccccc2)c2ccccc2)cc1 | – |
| 17% | 4.9 µM | inactive | – | Oc1c(C(Nc2ccccc2)c2ccccc2)ccc2ccccc12 (stereo not given) | < 10% |
| 89% | – | – | – | O=C(Nc1ccc2ccccc2c1)c1ccc(NC(c2ccccc2)c2ccccc2)cc1 | – |
| 77% | – | – | – | O=C(O)c1ccc2ccc(C(Nc3ccccc3)c3ccccc3)c(O)c2n1 (stereo not given) | – |
| 86% | – | – | – | O=C(O)c1ccc(NC(c2ccccc2)c2ccc(Br)cc2)cc1 (stereo not given) | – |
| 72% | – | – | – | O=C(O)c1cccc(NC(=O)c2ccc(NC(c3ccccc3)c3ccccc3)cc2)c1 | – |
| 27% | 5.4 µM | inactive | – | Oc1c(C(Nc2ccccc2)c2ccccc2)cc(Br)c2ccccc12 (stereo not given) | < 10% |
| 80% | – | – | – | O=C(Nc1ccccc1)c1ccc(NC(c2ccc(Br)cc2)c2ccc(Br)cc2)cc1 | – |
| 23% | 3.9 µM | inactive | – | O=C(O)c1ccc(NC(c2ccc(Br)cc2)c2ccc3ccccc3c2O)cc1 (stereo not given) | < 10% |
| 75% | – | – | – | O=C(OCc1ccccc1)c1ccc2ccc(C(Nc3ccccc3)c3ccccc3)c(O)c2n1 (stereo not given) | – |
| 83% | – | – | – | CCOC(=O)c1ccc(NC(c2ccc(Br)cc2)c2ccc(Br)cc2)cc1 | – |
| 19% | 4.2 µM | inactive | – | O=C(O)c1ccc(NC(c2ccccc2)c2ccc3ccccc3c2O)cc1 (stereo not given) | < 10% |
| 23% | 5.3 µM | inactive | inactive | O=C(O)c1cccc(NC(c2ccccc2)c2ccc3ccccc3c2O)c1 (stereo not given) | < 10% |
| 77% | – | – | – | c1ccc(NC(c2ccccc2)c2ccc3ccccc3c2)cc1 (stereo not given) | – |
| 83% | – | – | – | N#Cc1ccc2ccc(C(Nc3ccccc3)c3ccccc3)c(O)c2n1 (stereo not given) | – |
| 78% | – | – | – | O=C(Nc1ccccc1)c1ccc(NC(c2ccccc2)c2ccccc2)cc1 | – |
| 82% | – | – | – | c1ccc(NC(c2ccccc2)c2ccc3cccnc3c2)cc1 (stereo not given) | – |
| 83% | – | – | – | Cc1ccc2ccc(C(Nc3ccccc3)c3ccccc3)c(O)c2n1 (stereo not given) | – |
| 38% | 5 µM | inactive | – | CC(C)(C)c1ccc(NC(c2ccccc2)c2ccc3ccccc3c2O)cc1 (stereo not given) | < 10% |
| 73% | – | – | – | Oc1c(C(Nc2ccccc2)c2ccccc2)cc(Br)c2cccnc12 (stereo not given) | – |
| 78% | – | – | – | O=C(Nc1ccccc1)c1ccc(NC(c2ccccc2)c2ccc(Br)cc2)cc1 (stereo not given) | – |
| 25% | 6.9 µM | inactive | – | O=C(O)c1ccc(NC(c2ccccc2)c2ccc3cccnc3c2O)cc1 (stereo not given) | < 10% |
| 51% | – | – | – | Oc1c(C(Nc2ccccc2)c2ccccc2)ccc2cc3ccccc3nc12 (stereo not given) | – |
| 83% | – | – | – | O=C(O)c1ccc(NC(c2ccc(Br)cc2)c2ccc(Br)cc2)cc1 | – |
| 51% | – | – | – | Oc1ccc2ccc(O)c(C(Nc3ccccc3)c3ccccc3)c2c1 (stereo not given) | < 10% |
| 82% | – | – | – | CCOC(=O)c1ccc(NC(c2ccccc2)c2ccccc2)cc1 | < 10% |
| 65% | – | – | – | COC(=O)c1ccc(NC(c2ccccc2)c2ccc3cccnc3c2OC)cc1 (stereo not given) | < 10% |
